Active and inactive are the calls of the source. No cut-off for these calls is given here.
Assays:
MCF7 [1] = test: Induction of apoptosis in human MCF7 cells in DMEM medium at pH 6 assessed as increase in cleaved PARP level at 10 uM; assay type: functional, cell-based
Summary of the method: (§1)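 MCF-7 cells treated with peptides at pH 6; apoptosis detected by immunoblotting for cleaved PARP and cleaved caspase-3.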

Staphylococcus carnosus = test: Antimicrobial activity against Staphylococcus carnosus CCM 4838T incubated for 24 hrs by broth microdilution assay; assay type: functional
Escherichia coli [2] = test: Depolarization of cytoplasmic membrane in Escherichia coli ATCC 11775 at MIC measured for 45 mins by DiSC3-(5) dye based assay; assay type: functional, organism-based
Summary of the method: (§2)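 Bacteria loaded with membrane-potential dye DiSC3-(5), then treated with peptide at its MIC for the respective strain; depolarization read as rise in dye fluorescence; polymyxin B and levofloxacin as reference antibiotics.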

Acinetobacter baumannii [3] = test: Depolarization of cytoplasmic membrane in Acinetobacter baumannii ATCC 19606 at MIC measured for 45 mins by DiSC3-(5) dye based assay; assay type: functional, organism-based; summary of the method: as §2
HCT-116 [4] = test: pH-dependent anticancer activity against human HCT-116 cells in PBS medium at 10 uM incubated for 1 hr; assay type: functional, cell-based
Summary of the method: (§3)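 Cells cultured in RPMI, DMEM or PBS, each adjusted to pH 8, 7 or 6, plus one unadjusted (~7.6). Peptide at 10 μM for only 1 h, to limit pH drift from CO₂-bicarbonate buffering. Cell viability read. Controls were melittin, ampicillin and PBS. Two independent repetitions; effects analysed by ANOVA.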

Klebsiella pneumoniae [5] = test: Induction of outer membrane permeabilization in Klebsiella pneumoniae ATCC 13883 measured for 20 mins by NPN uptake assay; assay type: functional, organism-based
Summary of the method: (§4)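 Outer-membrane permeabilization of Gram-negative bacteria read as rise in fluorescence of the lipophilic dye NPN, which enters only when outer-membrane integrity is compromised. Peptides applied at their MIC against the respective strain; polymyxin B and levofloxacin as reference antibiotics. Triplicates.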

Acinetobacter baumannii [6] = test: Induction of outer membrane permeabilization in Acinetobacter baumannii ATCC 19606 measured for 20 mins by NPN uptake assay; assay type: functional, organism-based
Klebsiella pneumoniae [7] = test: Depolarization of cytoplasmic membrane in Klebsiella pneumoniae ATCC 13883 at MIC measured for 45 mins by DiSC3-(5) dye based assay; assay type: functional, organism-based; summary of the method: as §2
MOLM-13 = test: Anti-cancer activity against human MOLM-13 cells incubated for 24 hrs by WST assay; assay type: functional, cell-based; conditions: MOLM-13, 24 h
Escherichia coli [8] = test: Induction of outer membrane permeabilization in Escherichia coli ATCC 11775 measured for 20 mins by NPN uptake assay; assay type: functional, organism-based
K562 [9] = test: pH-dependent anticancer activity against human K562 cells in RPMI medium at 10 uM incubated for 1 hr; assay type: functional, cell-based; summary of the method: as §3
[10] = Cytotoxicity against human granulocytes assessed as deleterious effect upto 50 uM by flow cytometry; assay type: toxicity, cell-based; conditions: granulocyte
Summary of the method: (§5)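 Whole blood from a healthy donor treated with peptides up to 50 μM; effect on B and T lymphocytes, granulocytes and monocytes assessed.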

[11] = Anti-cancer activity against human NHDF cells incubated for 72 hrs by Cell Titer Glo assay; assay type: toxicity, cell-based
Pseudomonas aeruginosa [12] = test: Depolarization of cytoplasmic membrane in Pseudomonas aeruginosa PAO1 at MIC measured for 45 mins by DiSC3-(5) dye based assay; assay type: functional, organism-based; summary of the method: as §2
[13] = Toxicity against reconstructed human skin model assessed as irritation at 50 uM incubated for 1 hr followed by compound washout measured after 42 hrs by MTT assay; assay type: tissue-based, Skin of body
Summary of the method: (§6)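 Reconstructed human epidermis with stratum corneum, per OECD TG 439 skin irritation guideline. Tissues exposed 1 h to peptide at 50 μM, then 42 h post-treatment incubation. Viability read by MTT. Controls were SDS and melittin.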

SUD4 = test: Anti-cancer activity against human SU-DHL-4 cells incubated for 24 hrs by WST assay; assay type: functional, cell-based; conditions: SU-DHL-4, 24 h
Staphylococcus aureus = test: Depolarization of cytoplasmic membrane in Staphylococcus aureus ATCC 12600 at MIC measured for 45 mins by DiSC3-(5) dye based assay; assay type: functional, organism-based; summary of the method: as §2
[14] = Toxicity in neutropenic CD-1 mouse deep thigh infection model infected with Acinetobacter baumannii ATCC 19606 assessed as body weight change at 1.33 mg/kg, ip measured after 4 days; assay type: organism-based; conditions: in vivo, 96 h, time 4 day
Summary of the method: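 Neutropenic mice infected intramuscularly in the right thigh with 10⁶ cells per mL of A. baumannii ATCC 19606. […] Body weight monitored for toxicity. Euthanasia 4 days post-infection (day 8). n = 6 per group, from three inocula.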

MCF7 [15] = test: pH-dependent anticancer activity against human MCF7 cells in PBS medium at 10 uM incubated for 1 hr; assay type: functional, cell-based; summary of the method: as §3
B cell = test: Cytotoxicity against human B-lymphocytes assessed as deleterious effect upto 50 uM by flow cytometry; assay type: toxicity, cell-based; summary of the method: as §5
HL-60 [16] = test: Anti-cancer activity against human HL-60 cells at 10 uM incubated for 30 mins; assay type: functional, cell-based
Monocyte = test: Cytotoxicity against human monocytes assessed as deleterious effect upto 50 uM by flow cytometry; assay type: toxicity, cell-based; summary of the method: as §5
T-cell line = test: Cytotoxicity against human T-lymphocytes assessed as deleterious effect upto 50 uM by flow cytometry; assay type: toxicity, cell-based; summary of the method: as §5
Acinetobacter baumannii [17] = test: Anti-infective activity against Acinetobacter baumannii ATCC 19606 infected in neutropenic CD-1 mouse deep thigh infection model assessed as reduction in bacterial load at 1.33 mg/kg, ip measured after 4 days; assay type: functional, organism-based; conditions: time 4.0 day
Summary of the method: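 Neutropenic mice infected intramuscularly in right thigh with 10⁶ cells per mL A. baumannii ATCC 19606; single intraperitoneal peptide dose at 10× MIC; bacterial load determined 4 days after treatment (euthanized day 8); n = 6 per group from three inocula; one-way ANOVA with Dunnett's test versus untreated.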

Pseudomonas aeruginosa [18] = test: Induction of outer membrane permeabilization in Pseudomonas aeruginosa PAO1 measured for 20 mins by NPN uptake assay; assay type: functional, organism-based; summary of the method: as §4
HCT-116 [19] = test: pH-dependent anticancer activity against human HCT-116 cells in RPMI medium at 10 uM incubated for 1 hr; assay type: functional, cell-based; summary of the method: as §3
K562 [20] = test: pH-dependent anticancer activity against human K562 cells in PBS medium at 10 uM incubated for 1 hr; assay type: functional, cell-based; summary of the method: as §3
[21] = Anti-cancer activity against human MEC-1 cells incubated for 24 hrs by WST assay; assay type: functional, cell-based; conditions: MEC1, 24 h
HCT-116 [22] = test: pH-dependent anticancer activity against human HCT-116 cells in DMEM medium at 10 uM incubated for 1 hr; assay type: functional, cell-based; summary of the method: as §3
MCF7 [23] = test: pH-dependent anticancer activity against human MCF7 cells in RPMI medium at 10 uM incubated for 1 hr; assay type: functional, cell-based; summary of the method: as §3
HL-60 [24] = test: pH-dependent anticancer activity against human HL-60 cells in PBS medium at 10 uM incubated for 1 hr; assay type: functional, cell-based; summary of the method: as §3
[25] = Toxicity against reconstructed human skin model assessed as tissue viability at 50 uM incubated for 1 hr followed by compound washout measured after 42 hrs by MTT assay; assay type: tissue-based, Skin of body; conditions: read-out: Activity; summary of the method: as §6
HL-60 [26] = test: pH-dependent anticancer activity against human HL-60 cells in RPMI medium at 10 uM incubated for 1 hr; assay type: functional, cell-based; summary of the method: as §3
Enterococcus faecium = test: Depolarization of cytoplasmic membrane in Enterococcus faecium ATCC 700221 at MIC measured for 45 mins by DiSC3-(5) dye based assay; assay type: functional, organism-based; summary of the method: as §2
MCF7 [27] = test: pH-dependent anticancer activity against human MCF7 cells in DMEM medium at 10 uM incubated for 1 hr; assay type: functional, cell-based; summary of the method: as §3
K562 [28] = test: pH-dependent anticancer activity against human K562 cells in DMEM medium at 10 uM incubated for 1 hr; assay type: functional, cell-based; summary of the method: as §3
HL-60 [29] = test: pH-dependent anticancer activity against human HL-60 cells in DMEM medium at 10 uM incubated for 1 hr; assay type: functional, cell-based; summary of the method: as §3
[30] = Stability in simulated pore POPC lipid bilayer membrane; assay type: physicochemical
Summary of the method: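 Coarse-grained MD with the "scaled" Martini force field, peptides in POPC membrane, 51 μs. Counts transmembrane peptides at 51 μs. Water beads within 2 nm vertically of membrane centre and peptide–peptide interaction energy averaged over 48–51 μs. Contacts (salt bridge or stacking) scored below 0.8 nm and called stable if present ≥50% of the time.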

MCF7 [31] = test: Induction of apoptosis in human MCF7 cells in DMEM medium at pH 6 assessed as increase in cleaved capase-3 level at 10 uM; assay type: functional, cell-based; summary of the method: as §1

H-HHHHLKKILKKLFQFINQLDNQLQDIHHHH-OH
Activity (MCF7 [1]): Active
MIC (Staphylococcus carnosus): > 50 µM
Activity (Escherichia coli [2]): Active
Activity (Acinetobacter baumannii [3]): Active
Activity (HCT-116 [4]): Active
Activity (Klebsiella pneumoniae [5]): Active
Activity (Acinetobacter baumannii [6]): inactive
Activity (Klebsiella pneumoniae [7]): Active
IC50 (MOLM-13): 1000 nM
Activity (Escherichia coli [8]): Active
Activity (K562 [9]): Active
Activity [10]: Non-Toxic
IC50 at 72 h [11]: > 200000 nM
Activity (Pseudomonas aeruginosa [12]): Active
Activity [13]: Non-Toxic
IC50 (SUD4): 1000 nM
Activity (Staphylococcus aureus): Active
Activity [14]: Non-Toxic
Activity (MCF7 [15]): Active
Activity (B cell): Non-Toxic
Activity (HL-60 [16]): Active
Activity (Monocyte): Non-Toxic
Activity (T-cell line): Non-Toxic
Activity (Acinetobacter baumannii [17]): inactive
Activity (Pseudomonas aeruginosa [18]): Active
Activity (HCT-116 [19]): Active
Activity (K562 [20]): Active
IC50 [21]: 1000 nM
Activity (HCT-116 [22]): Active
Activity (MCF7 [23]): Active
Activity (HL-60 [24]): Active
viability at 1 h, 50 µM [25]: 100%
Activity (HL-60 [26]): Active
Activity (Enterococcus faecium): Active
Activity (MCF7 [27]): Active
Activity (K562 [28]): Active
Activity (HL-60 [29]): Active
Stability [30]: Stable
Activity (MCF7 [31]): Active

Source: ChEMBL document CHEMBL5576140, “Computational Design of Pore-Forming Peptides with Potent Antimicrobial and Anticancer Activities” (J Med Chem, 2024)
